ASAP1 GAP inh = blocks human ASAP1-stimulated Arf1 GTP hydrolysis | AID 624377 | hit rate 0.19% among 360,000 | Q9ULH1 | inhibition, % at 16.5 µM | GDP FP detection; in the data active means inhibition above about 25%;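 further: 0% = vehicle with enzyme and substrate and 100% = no enzyme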
Rin1-Abl PPI inh = human Rin1-Abl interaction inhibition; P00519+Q13671; TR-FRET Rin1/Abl binding, biochemical; inhibition, % at 7.35 µM; hit rate 0.4% among 360,000; in the data active means inhibition above about 5%, passing the limit was not always enough
Target sequence (P00519 whole entry, looked up): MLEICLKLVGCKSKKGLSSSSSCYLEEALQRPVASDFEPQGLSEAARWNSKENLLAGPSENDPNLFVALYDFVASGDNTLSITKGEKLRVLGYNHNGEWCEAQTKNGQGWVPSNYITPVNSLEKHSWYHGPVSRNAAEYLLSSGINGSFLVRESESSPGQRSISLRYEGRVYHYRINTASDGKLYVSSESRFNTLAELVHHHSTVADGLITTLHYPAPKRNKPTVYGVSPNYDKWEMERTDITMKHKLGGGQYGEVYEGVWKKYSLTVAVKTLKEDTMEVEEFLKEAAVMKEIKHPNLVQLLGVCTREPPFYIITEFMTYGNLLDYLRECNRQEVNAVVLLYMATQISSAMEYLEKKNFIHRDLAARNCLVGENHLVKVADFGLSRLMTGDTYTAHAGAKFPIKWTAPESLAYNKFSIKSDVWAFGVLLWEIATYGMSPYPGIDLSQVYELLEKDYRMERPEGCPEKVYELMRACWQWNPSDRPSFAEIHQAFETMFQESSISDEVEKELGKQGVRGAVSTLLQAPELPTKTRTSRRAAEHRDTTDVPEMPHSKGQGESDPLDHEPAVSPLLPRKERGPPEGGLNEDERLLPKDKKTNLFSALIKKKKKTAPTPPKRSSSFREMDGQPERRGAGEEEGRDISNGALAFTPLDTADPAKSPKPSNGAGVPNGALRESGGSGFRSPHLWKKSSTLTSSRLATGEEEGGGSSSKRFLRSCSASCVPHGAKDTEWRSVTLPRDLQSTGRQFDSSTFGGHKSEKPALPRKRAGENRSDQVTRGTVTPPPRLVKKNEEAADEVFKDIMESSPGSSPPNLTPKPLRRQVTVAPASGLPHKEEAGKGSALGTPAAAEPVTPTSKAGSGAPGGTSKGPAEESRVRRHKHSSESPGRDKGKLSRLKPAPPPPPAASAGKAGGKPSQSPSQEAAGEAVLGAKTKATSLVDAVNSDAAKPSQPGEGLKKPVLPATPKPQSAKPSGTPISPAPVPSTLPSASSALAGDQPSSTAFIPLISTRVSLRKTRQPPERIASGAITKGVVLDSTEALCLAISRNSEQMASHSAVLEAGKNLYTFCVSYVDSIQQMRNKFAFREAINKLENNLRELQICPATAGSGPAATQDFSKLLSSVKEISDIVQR
Target sequence (Q13671 whole entry, looked up): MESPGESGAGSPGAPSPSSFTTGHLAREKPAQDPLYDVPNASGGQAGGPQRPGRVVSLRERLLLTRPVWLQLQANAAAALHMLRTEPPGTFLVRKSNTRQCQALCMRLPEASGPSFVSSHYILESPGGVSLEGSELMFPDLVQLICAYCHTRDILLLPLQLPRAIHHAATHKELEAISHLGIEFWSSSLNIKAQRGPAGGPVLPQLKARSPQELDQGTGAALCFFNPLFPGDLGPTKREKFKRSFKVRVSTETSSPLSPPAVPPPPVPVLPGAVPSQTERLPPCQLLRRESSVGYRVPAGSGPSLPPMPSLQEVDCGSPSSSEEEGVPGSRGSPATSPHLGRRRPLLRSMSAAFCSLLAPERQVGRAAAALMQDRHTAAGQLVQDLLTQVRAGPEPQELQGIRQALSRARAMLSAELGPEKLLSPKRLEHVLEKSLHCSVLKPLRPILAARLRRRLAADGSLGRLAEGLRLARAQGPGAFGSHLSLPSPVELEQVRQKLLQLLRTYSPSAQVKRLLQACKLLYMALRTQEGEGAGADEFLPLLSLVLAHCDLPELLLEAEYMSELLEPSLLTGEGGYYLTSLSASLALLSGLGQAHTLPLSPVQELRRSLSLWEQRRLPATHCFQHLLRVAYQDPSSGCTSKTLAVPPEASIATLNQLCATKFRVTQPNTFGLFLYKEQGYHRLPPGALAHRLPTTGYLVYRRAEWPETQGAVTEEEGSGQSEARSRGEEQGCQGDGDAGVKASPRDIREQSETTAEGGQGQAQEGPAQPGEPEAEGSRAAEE
GalR3 antagonist = blocks the human galanin receptor 3. O60755. HEK293 GalR3-CNG cAMP membrane potential fluorescence; galR3 body fused to GalR1 C-terminus. inhibition, % at 3 µM. hit rate 0.44% among 360,000;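 active means inhibition above the screen-wide average plus 3 SD, cut at about 13% in these data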;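 further: forskolin and galanin both at EC90 stimulate the cells; cAMP rise reported by CNG channel membrane potential dye signal; 0% = forskolin plus galanin with DMSO and 100% = forskolin alone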
ARFGAP1 inh = inhibitors of rat ARFGAP1 | Q62848 | Arfgap1-stimulated ARF1 GTP hydrolysis, GDP FP detection | inhibition, % at 16.5 µM | hit rate 0.26% among 360,000 | AID 651572;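 active means inhibition above a per-plate limit, mean inhibition of low control wells plus 3 SD, cut at about 25% in these data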;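 further: 0% = DMSO wells with enzyme and 100% = wells lacking Arfgap1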
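Assay system: Rat Arfgap1 GAP domain (His6, aa 1-136), purified enzyme | Buffer or medium: HEPES 25 mM pH 7.5, NaCl 150 mM, MgCl2, DTT | Schedule: GTP hydrolysis reaction 2 h at 25 °C | Signal: FP of antibody-bound GDP Alexa 633 tracer, ex 620/em 688 nm | Measure: Percent inhibition of Arfgap1-stimulated GTP hydrolysis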
GalR3 conf = GalR3 (human) antagonism, confirmation; shares compounds with GalR3 antagonist; hit rate 59% among 1,600; inhibition, % at 3 µM; HEK293 GalR3 CNG cAMP biosensor, membrane potential fluorescence; galR3 fused to GalR1 carboxy tail; challenged with forskolin and galanin at EC90;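 active means inhibition above the primary screen's cutoff, the mean inhibition of all screened compounds plus 3 SD, cut at about 13% in these data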;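 further: 0% = forskolin plus galanin and 100% = forskolin alone with DMSO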
HEK-CNG parental = acts as nonspecific agonist in parental HEK-CNG cells; hit rate 10% among 1,600; AID 652268; activation, % at 3 µM; HEK293-CNG parental cells, cAMP membrane potential fluorescence; normalised: DMSO wells 0%, forskolin wells 100%; shares compounds with GalR3 antagonist; in the data active means activation above about 1.3%
Starred values were filed as active, the others as inactive; x = not tested or not shown. Sampled rows, rich in hits. Any-hit rate of the full collection: about 1.2%.

SMILES	ASAP1 GAP inh	Rin1-Abl PPI inh	GalR3 antagonist	ARFGAP1 inh	GalR3 conf	HEK-CNG parental
O=C(NCCCn1ccnc1)c1nc(Cn2cc(Br)cn2)no1	1.8	1.3	-8.7	-5.5	x	x
Clc1cccc(N2CCN(CCNc3nc4ccccc4n4cnnc34)CC2)c1	x	-3.2	x	x	x	x
CCN(CC)S(=O)(=O)c1ccc(NC(=O)c2ccc(OCC3CCCO3)cc2)cc1 (stereo not given)	0.6	-2.3	34.5*	2.8	104.2*	-0.3
N#C/C(=N\Nc1cc(Cl)cc(Cl)c1)c1nnc2n1CCCCC2	13.9	-8.4	15.2*	-10.5	0.4	1.7*
O=C1C(Cl)=C(Nc2ccccc2)C(=O)c2ccccc21	1.4	-3.6	1.6	2.3	x	x
Cc1nc(-c2ccc3c(c2)OCCCO3)cs1	-0.4	1.6	-1.8	-2.3	x	x
Cc1ccc(NC(=O)C(OC(=O)c2ccc(F)cc2)c2ccccc2)cc1Cl (stereo not given)	16.3	-0.4	-0.1	1.0	x	x
CC1(C(=O)NCc2ccccc2)CN(S(C)(=O)=O)CC(=O)N1C1CC1 (stereo not given)	2.7	x	-5.0	-5.4	x	x
COc1ccc(OC)c2[nH]c(=O)c(CCNC(C)=O)cc12	-0.3	-1.7	0.6	4.2	x	x
CCCOc1ccc(CSc2nc3ccccc3[nH]2)cc1	-2.5	1.7	86.2*	-4.2	108.1*	-1.1
Cc1ccc(NC(=O)c2ccc(-c3nn(C)c(=O)c4ccccc34)cc2)cc1	7.5	-1.6	-6.3	16.2	x	x
Cc1cc(OCC(=O)NC2CC(C)(C)NC(C)(C)C2)c2c(C)cc(=O)oc2c1	-3.5	2.7	x	9.6	-2.1	0.1
c1csc(CNc2ncnc3sccc23)c1	-12.2	-3.3	60.7*	15.6	87.9*	0.4
CN(c1ccccc1C(=O)Nc1ccc(S(=O)(=O)N2CCCC2)cc1)S(C)(=O)=O	-8.0	0.0	-5.2	13.4	x	x
O=C(O)c1ccc(Nc2nc(-c3ccccc3)cs2)cc1	2.8	1.0	-2.1	-3.0	x	x
COc1ccc(CCN2C(=O)CSC2=Nc2ccc(C(C)C)cc2)cc1OC	14.7	-1.9	83.5*	-7.2	96.3*	0.2
Cc1cc(C)cc(OCc2nnc(SCC(=O)N3CCCCC3)o2)c1	-7.9	1.6	-8.0	7.7	x	x
NS(=O)(=O)c1ccc(CCNC(=O)CN2CCC(Cc3ccccc3)CC2)cc1	-9.7	-0.8	14.7*	0.2	6.5	0.2
CCN1CCCC1CNCc1cc(OC)c(OC)c(OC)c1 (stereo not given)	-6.2	-3.5	-7.3	-2.8	x	x
COc1ccc(OCC(O)CNC(=O)c2ccc(OC)cc2)cc1 (stereo not given)	13.2	3.2	14.4*	5.8	3.5	-0.3
Cc1nc2ccc(NC(=O)c3cc(S(=O)(=O)N(C)c4ccccc4)ccc3Cl)cc2s1	2.2	-2.4	77.9*	-7.8	111.9*	-0.6
CCN(CC(=O)NCCCN1CCOCC1)S(=O)(=O)c1ccc(F)cc1	-7.4	1.3	19.1*	6.2	3.0	0.0
COc1ccc([C@H]2C=C(C(=O)O)O[C@@H](OCCCCO)C2)cc1	6.4	0.2	17.5*	11.3	-1.2	0.4
COC(=O)C1=C(C)N(C)C(=NCc2ccc(C(F)(F)F)cc2)NC1c1cccc(Cl)c1 (stereo not given)	6.3	x	-5.4	0.7	x	x
CCCCc1nnn2c1C1c3cc(Br)ccc3CCN1C(=O)C2 (stereo not given)	5.9	x	-9.2	7.8	x	x
SMILES	ASAP1 GAP inh	Rin1-Abl PPI inh	GalR3 antagonist	ARFGAP1 inh	GalR3 conf	HEK-CNG parental
COc1ccc(C(=O)C(CN2CCOCC2)c2ccccc2)cc1F (stereo not given)	-9.2	-2.9	27.7*	-5.8	1.4	0.1
O=C(NCCc1ccc(Cl)cc1)c1ccc2nc(N3CCOCC3)sc2c1	14.1	0.6	16.2*	2.4	19.0*	-0.4
COCOc1cc(O)c(C(=O)/C=C/c2ccccc2)c(OCOC)c1	1.6	-2.8	21.5*	6.1	19.8*	-0.3
CN1OC[C@@H]2CN[C@H](c3ccc(N4CCCCC4)cc3)C[C@@H]21	-2.7	x	-2.3	-1.0	x	x
O=S(=O)(NCc1ccc(Cl)c(Cl)c1)c1cc(Cl)ccc1N1CC[C@@H](O)C1	2.2	x	-4.4	16.2	x	x
COc1ccc(OCc2cccc(C(=O)Nc3ccc(CN4CCCCC4)cc3)c2)cc1	-9.9	0.4	12.8*	-5.6	35.4*	2.0*
COc1ccc(CCNC(=O)COC(=O)/C=C/c2cccs2)cc1	-7.6	-11.1	x	-1.3	0.2	0.7
COc1cccc2sc(Nc3nc(-c4ccncc4)cs3)nc12	3.6	1.3	2.5	2.2	x	x
COC(=O)c1ccc2nc(C3CCCCC3)c(Cc3ccccc3OC)n2c1	14.4	x	-6.5	4.7	x	x
O=C1c2ccccc2C(=O)N1CCC#Cc1ccc2cc(CCO)oc(=O)c2c1	-9.4	2.0	13.2*	-9.8	4.3	0.4
CCN(CC)S(=O)(=O)c1ccc(O)c(NC(=O)c2ccc(N3CCOCC3)c([N+](=O)[O-])c2)c1	2.1	-1.3	22.7*	-3.9	11.2	0.4
Cc1cc(C)n(-c2ccc(C(=O)Nc3ccc(S(=O)(=O)NCc4ccco4)cc3)cc2)n1	5.3	1.0	70.9*	6.6	60.7*	-0.6
Cc1ncoc1C(=O)NC1CCCc2c1cnn2-c1ccc(C(C)(C)C)cc1 (stereo not given)	11.8	3.5	101.6*	-6.8	110.8*	0.0
Cc1ncc(CN2CCC(C(=O)Nc3cccc(-c4cscn4)c3)CC2)cn1	-4.5	2.1	2.6	7.5	x	x
CCOC(=O)N[C@H](C(=O)N1CCC[C@H]1C(=O)NC1CCCC1)C1CCCCC1	8.4	x	-7.3	0.8	x	x
COC(=O)[C@]12C[C@H](CC(=O)NCCCN3CCCC3=O)C(=O)N(Cc3ccc4c(c3)OCO4)C1=C[C@H](C(C)(C)C)O[C@@H]2C	6.7	x	-5.0	2.2	x	x
COC(=O)[C@]12C[C@H](CC(=O)N3CCSCC3)C(=O)N(Cc3ccccc3)C1=C[C@H](C(C)C)O[C@@H]2C1CC1	-7.9	x	-4.9	-0.5	x	x
COC(=O)Cc1nnn2c1[C@@H](C)[C@@H](c1ccccc1Br)OC[C@@H]2c1ccccc1	1.5	x	-6.4	3.7	x	x
CC(=O)c1c(C)[nH]c(C(=O)OCC(=O)Nc2cccc(S(=O)(=O)N(C)C)c2)c1C	-1.2	3.8	-3.2	12.4	x	x
CCOC(=O)/C(C#N)=C/c1cn(CCC(=O)O)nc1-c1ccc(OC)cc1	5.3	0.6	13.8*	14.1	6.9	0.1
CC(=O)N1CCC(C(=O)N2c3ccccc3N=C(c3ccc4c(c3)OCO4)C2C(=O)Nc2c(C)cccc2C)CC1 (stereo not given)	6.3	x	-8.9	8.1	x	x
Cc1cc(C)c(CN2CCN(C(=O)Cn3cnc4c(OCc5ccccc5)ncnc43)CC2)c(C)c1	-1.8	0.8	98.2*	-1.5	106.0*	-0.7
O=C(NCc1ccccc1)[C@@H]1CCCN1C(=O)[C@H]1CCCN1C(=O)N1CCCCC1	5.9	x	-5.6	9.0	x	x
C[C@H](c1ccccc1)N1C[C@@H](COCc2ccccc2)Oc2cccc(Oc3ccc(F)cc3)c2S1(=O)=O	-3.0	x	3.1	2.1	x	x
COc1ccc(S(=O)(=O)NCc2ccco2)cc1-c1nnc2c3ccccc3c(C)nn12	-3.8	-2.2	27.6*	2.2	14.7*	0.5
